The nature of assay [1]: inhibitors of TNFa-induced NFkB p65 translocation, primary screen, imaging, HUVEC, MLSMR starter and 10KST1 sets (AID 438;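 active = inhibition above 20% together with a positive visual image hit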;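 note: compound added about 3h40 before a 20 min TNFalpha stimulation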;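 for inhibition: signal is the nuclear over cytoplasmic p65 intensity ratio per well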). Conditions: HUVEC TNFa-induced p65 nuclear translocation; cell count: measured here: nuclei count (cytotoxicity indicator), at 2.08 µM; inhibition: at 2 µM, stronger effect = higher value, 0% TNFa-plus-vehicle, 100% no-TNFa wells.
Assay [2] is described as follows: endothelial E-selectin expression blockers – imaging, HUVEC, immunofluorescence, MLSMR starter and 10KST1 sets, primary screen (AID 487;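 active = visually confirmed hit in the image check and inhibition above 20%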;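 for inhibition: signal is fraction of cell area covered by stained E-selectin grains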;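 for nuclei count: 100% = median nuclei count of all wells on the same plate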). Conditions: HUVEC TNFalpha-induced E-selectin immunofluorescence imaging, at 2 µM; inhibition: stronger effect = higher value; nuclei count: measured here: cell number, toxicity.
Assay [3] in a line: Primary imaging screen for DUSP6 inhibitors that restore phospho-Erk in transfected HeLa cells, chemical complementation (AID 609;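 active = compounds giving at least 50% inhibition in the cell-based MKP-3 phosphatase rescue imaging test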;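 for inhibition: phospho-Erk level distribution per well compared with pooled transfected vehicle control wells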). The settings on record: HeLa MKP-3 transfected, phospho-Erk imaging KS statistic, at 10 µM, cells stimulated with TPA for 15 min.
In assay [4] the target is Dual specificity protein phosphatase 6 (Homo sapiens) (UniProt Q16828). The assay is described as above. The settings on record: HeLa MKP-3 transfected, phospho-Erk imaging KS statistic; at 10 µM; stronger effect = higher value; cells stimulated with TPA for 15 min.
The target of assay [5] is Voltage-gated potassium channel subunit beta-2 (Rattus norvegicus) (UniProt P62483). In words: inhibitors of rat Kvbeta2 reductase activity – biochemical, NADPH fluorescence, primary screen (AID 622;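 active = fluorescence slope higher than the sample average by over 3 SD, cut at about -0.22 in these data, passing the limit was not always enough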;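 note: slope of raw intensity against log time taken from 70 to 1610 s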). The settings on record: recombinant KvBeta, 4-cyanobenzaldehyde reduction, at 10 µM, stronger effect = higher value.
Assay [6] has the same target. Nature of the assay: enhancers of rat Kvbeta2 NADPH turnover – biochemical, NADPH fluorescence, primary screen (AID 623;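 active = NADPH fluorescence slope more negative than the mean of all samples by about 3 SD, 99.7% confidence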;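 note: fluorescence intensity change per second fitted from 20 to 320 s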). The settings on record: Recombinant KvBeta, NADPH fluorescence decrease slope, 10 min; at 10 µM; stronger effect = lower value.
In assay [7] the target is Muscarinic acetylcholine receptor M4 (Homo sapiens) (UniProt P08173). Nature of the assay: M4-linked GIRK flux change, two-sided – cell-based, HEK293 M4/GIRK, thallium flux, BTC-AM, M4 allosteric agonist project, primary screen (AID 625;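 active = fluorescence slope after compound addition differing from the mean of all tested samples at 99.7% confidence, mostly higher but some lower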;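 note: thallium influx through GIRK channels coupled to M4 in HEK293 cells with BTC-AM dye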). Conditions: at 10 µM, actives lie on both sides. In outline:
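Material – HEK293 cells with M4 receptor and GIRK channels · Buffer or medium – pH 7.3 thallium assay buffer · Doses – one dose, 10 µM final · Timing – cells overnight at 37 °C, BTC-AM loading 1 h, reads 2 min total · Measured by – kinetic fluorescence with BTC-AM dye · Controls – carbachol and DMSO controls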

Assay [8] in a line: inhibitors of larval lipid processing in zebrafish, primary screen, whole organism, PED6 fluorescence, gall bladder and intestine (AID 686;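 active = a full or partial loss of lipid-probe fluorescence in the fish gall bladder, intestine or both, judged by eye; inactive = no fluorescence loss, or compound toxic to the fish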;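 note: larvae 5 to 7 days old with five fish per well; signal comes from phospholipase A2 cleavage of quenched PED6 carried via bile; overnight exposure to compound and PED6 before scoring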). The settings on record: Zebrafish larvae PED6 lipid processing, fluorescence scoring; screened at 20 µM (by protocol). A digest of the protocol:
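system = live zebrafish larvae aged 5-7 days, whole organism | probe or stimulus = ingested quenched lipid PED6 at 100 nM | doses = 20 µM single dose | timing = overnight exposure | detection = fluorescence microscopy with visual scoring of gall bladder and intestine | read-out = visual per-well fluorescence inhibition score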

Assay [9] can be described thus: loss of swimming-algae plug formation – whole organism, Chlamydomonas reinhardtii, WT vs cilia-less mutant, absorbance, 96-well, primary screen (AID 463189).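 Note: 0% = wild type cc124 cells in DMSO and 100% = ciliumless bld1 mutant cells.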 Conditions: Chlamydomonas reinhardtii gravitaxis, OD600 absorbance, 2 days; at 10 µM; stronger effect = higher value.
[10] abbreviates: measured here: cell density z-score.
Where [11] appears, read: measured here: nuclear c-Myc green intensity z-score.
Where [12] appears, read: measured here: nuclear pErk red intensity z-score, stronger effect = higher value.

Active and inactive are the calls of the source.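 Rule for the calls, unless noted: active = inhibition at or above 50% relative to wild type and mutant plate controls; inactive = inhibition below 50%.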

This note sets out measurements from PubChem BioAssay.

Sequence of Muscarinic acetylcholine receptor M4 (Homo sapiens) (P08173 whole entry, looked up): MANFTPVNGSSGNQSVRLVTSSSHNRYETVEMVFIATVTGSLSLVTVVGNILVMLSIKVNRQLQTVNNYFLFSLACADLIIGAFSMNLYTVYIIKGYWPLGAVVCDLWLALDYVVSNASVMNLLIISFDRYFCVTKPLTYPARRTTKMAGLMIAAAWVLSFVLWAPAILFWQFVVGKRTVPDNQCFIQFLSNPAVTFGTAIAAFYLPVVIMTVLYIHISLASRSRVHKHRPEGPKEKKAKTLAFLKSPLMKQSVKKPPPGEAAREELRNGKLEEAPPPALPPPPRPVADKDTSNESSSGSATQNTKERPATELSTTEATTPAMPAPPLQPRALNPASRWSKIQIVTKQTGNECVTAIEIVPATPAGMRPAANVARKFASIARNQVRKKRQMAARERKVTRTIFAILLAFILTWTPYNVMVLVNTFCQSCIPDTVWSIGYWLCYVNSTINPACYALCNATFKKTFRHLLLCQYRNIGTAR
Sequence of Voltage-gated potassium channel subunit beta-2 (Rattus norvegicus) (P62483 whole entry, looked up): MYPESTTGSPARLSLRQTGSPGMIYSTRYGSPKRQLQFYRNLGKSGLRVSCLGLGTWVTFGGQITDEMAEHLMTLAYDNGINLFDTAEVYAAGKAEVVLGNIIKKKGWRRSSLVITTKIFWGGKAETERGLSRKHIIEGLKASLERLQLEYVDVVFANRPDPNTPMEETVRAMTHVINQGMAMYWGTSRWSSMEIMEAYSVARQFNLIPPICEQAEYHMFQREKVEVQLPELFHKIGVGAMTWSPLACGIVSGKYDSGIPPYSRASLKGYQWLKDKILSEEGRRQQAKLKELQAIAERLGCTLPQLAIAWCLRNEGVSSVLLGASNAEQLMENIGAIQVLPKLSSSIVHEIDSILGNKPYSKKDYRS
Sequence of Dual specificity protein phosphatase 6 (Homo sapiens) (Q16828 whole entry, looked up): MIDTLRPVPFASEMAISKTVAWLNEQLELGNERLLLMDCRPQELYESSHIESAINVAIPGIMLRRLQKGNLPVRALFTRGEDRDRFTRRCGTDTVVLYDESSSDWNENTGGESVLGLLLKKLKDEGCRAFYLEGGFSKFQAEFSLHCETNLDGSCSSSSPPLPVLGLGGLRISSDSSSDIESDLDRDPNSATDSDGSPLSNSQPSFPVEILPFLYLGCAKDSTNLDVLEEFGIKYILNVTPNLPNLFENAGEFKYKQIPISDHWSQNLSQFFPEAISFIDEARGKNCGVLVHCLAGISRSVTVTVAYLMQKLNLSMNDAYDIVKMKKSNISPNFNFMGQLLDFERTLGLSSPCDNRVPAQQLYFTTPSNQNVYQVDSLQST

As to `CC12CN3CC(C)(CN(C1)C3c1ccc(Br)cc1O)C2` (centres undefined), in assay [1], the cell count stood at 576. Besides, the inhibition (usually the change of the read-out against control, counted positive when it falls) is -3% (inactive) in [1], -162% (inactive) in assay [2], 5.42% (inactive) in assay [4] and 4.37% (inactive) in assay [9]. This compound also showed a nuclei count in assay [2] of 138%. Also, the z-score in assay [3] (setting [10]) is 0.885; in [3] (setting [11]) it was -1.75; in assay [3] (setting [12]) it was -1.65. The fluorescence slope is -0.472 (inactive) in assay [5] and 0.00399 (inactive) in assay [7]. The NADPH fluorescence slope in [6] was -8.8e-05 (inactive). Besides, the compound was classed as inactive in assay [8].

For `O=C(/C=N/O)NCCCN1CCOCC1`, the cell count in assay [1] was 682. The inhibition in [1] is -11.2% (inactive); in assay [2] it was 3.2% (inactive); in assay [4], -15.1% (inactive); in assay [9], 5.9% (inactive). The compound also yielded a nuclei count in assay [2] of 168%. The z-score in [3] (setting [10]) is -1.5; in [3] (setting [11]), -0.495; in assay [3] (setting [12]) it was 2.77. The fluorescence slope is -0.477 (inactive) in [5] and 0.00666 (inactive) in assay [7]. In addition, the NADPH fluorescence slope in assay [6] is -7.4e-05 (inactive). The outcome in [8] was inactive.

Take `CCOC(=O)C1=C(C)N=C2SC(C)C(=O)N2C1c1ccc(C(=O)OC)cc1` (centres undefined): the cell count in assay [1] is 701. In addition, the inhibition in [1] is 2.4% (inactive); in assay [2], -69.3% (inactive); in assay [4] it was 15% (inactive); in [9], -2.25% (inactive). Further, the nuclei count in [2] was determined as 146%. The z-score is -0.735 in [3] (setting [10]), 0.0686 in assay [3] (setting [11]) and 1.13 in assay [3] (setting [12]). Further, the fluorescence slope in assay [5] is -0.428 (inactive); in assay [7], 0.00536 (inactive). Also, the NADPH fluorescence slope in [6] is -2.7e-05 (inactive). For the same compound, the compound was called inactive in [8].

As to `CCC(C(=O)Nc1nccs1)(C(F)(F)F)C(F)(F)F`, the cell count in assay [1] was determined as 719. In addition, the inhibition in assay [1] is -18.9% (inactive); in assay [2] it was -106% (inactive); in [4] it was 5.95% (inactive); in [9] it was 0.594% (inactive). Moreover, in assay [2], the nuclei count worked out at 203%. The z-score in assay [3] (setting [10]) was 0.755; in [3] (setting [11]), 0.213; in [3] (setting [12]), 0.296. In addition, the fluorescence slope in [5] was -0.49 (inactive); in [7], 0.00509 (inactive). The NADPH fluorescence slope in assay [6] was -6.4e-05 (inactive). Also, in assay [8], the compound was called inactive.

With `Cc1ccccc1-n1c(=O)/c(=C\c2ccco2)s/c1=C(/C#N)C(=O)Nc1ccccc1`, in assay [1], the cell count was determined as 677. The inhibition was -5.8% (inactive) in assay [1], -17.2% (inactive) in assay [2], 9.37% (inactive) in assay [4] and -0.051% (inactive) in [9]. The same compound gave a nuclei count in assay [2] of 151%. For the same compound, the z-score is 0.299 in assay [3] (setting [10]), -0.624 in assay [3] (setting [11]) and -0.976 in assay [3] (setting [12]). Also, the fluorescence slope was -0.475 (inactive) in [5] and 0.00343 (inactive) in [7]. Also, the NADPH fluorescence slope in assay [6] is -4.4e-05 (inactive). Moreover, in assay [8], the compound was classed as inactive.

In the case of `CCCNc1ncnc2c1cnn2-c1ccc(OC)cc1`, the cell count in [1] is 631. The inhibition is -12.5% (inactive) in [1], -39.6% (inactive) in assay [2], 1.42% (inactive) in assay [4] and -16% (inactive) in [9]. This compound also gave a nuclei count in assay [2] of 185%. In addition, the z-score in assay [3] (setting [10]) was -1.64; in assay [3] (setting [11]) it was -0.363; in assay [3] (setting [12]), 0.771. Further, the fluorescence slope in assay [5] is -0.37 (inactive); in [7] it was 0.00652 (inactive). In addition, the NADPH fluorescence slope in [6] is -4.9e-05 (inactive). Besides, the compound was classed as inactive in [8].

Consider `c1ccc2c(c1)[nH]c1c(N3CCSCC3)ncnc12`, for which the cell count in assay [1] came out at 567. Besides, the inhibition in [1] is -4.6% (inactive); in assay [2] it was -117% (inactive); in assay [4] it was -4.59% (inactive); in assay [9] it was 14.6% (inactive). Moreover, the nuclei count in assay [2] turned out to be 193%. For the same compound, the z-score in [3] (setting [10]) is 0.216; in [3] (setting [11]), -0.97; in [3] (setting [12]), -0.889. Further, the fluorescence slope is -0.358 (inactive) in [5] and 0.00494 (inactive) in assay [7]. For the same compound, the NADPH fluorescence slope in assay [6] is -3.7e-06 (inactive). Besides, the call in assay [8] was inactive.

On to `CCOc1ccc(C2=Nn3c(nnc3-c3ccccc3OC)SC2)cc1`, for which the cell count in [1] was 409. Also, the inhibition in [1] is 35.7% (active); in [2], -453% (inactive); in assay [4], 4.25% (inactive); in [9], -11.5% (inactive). This compound registered a nuclei count in assay [2] of 82.2%. Moreover, the z-score in assay [3] (setting [10]) is -1.24; in [3] (setting [11]), 0.121; in [3] (setting [12]), -0.702. In addition, the fluorescence slope is -0.472 (inactive) in [5] and 0.00485 (inactive) in assay [7]. Also, in [6], the NADPH fluorescence slope was -1.9e-05 (inactive). Further, the compound was called inactive in assay [8].

As to `COc1cc(Cn2ccnc2)c(OC)cc1Cn1ccnc1`, the cell count in assay [1] came out at 588. Besides, the inhibition in assay [1] is 0.1% (inactive); in assay [2], -64% (inactive); in assay [4], 1.63% (inactive); in assay [9] it was 10.7% (inactive). Moreover, the nuclei count in assay [2] amounted to 154%. Besides, the results for the z-score in [3] (setting [10]), in [3] (setting [11]) and in assay [3] (setting [12]) were 0.988, 1.55 and 0.136, respectively. For the same compound, the fluorescence slope was -0.422 (inactive) in assay [5] and 0.0052 (inactive) in assay [7]. In addition, in assay [6], the NADPH fluorescence slope was -0.000118 (inactive). Besides, the compound was called inactive in assay [8].

As for `CN1CCc2c(C#N)c(N3CCCCC3)nc(N3CCOCC3)c2C1`, in assay [1], the cell count stood at 534. Moreover, the inhibition in [1] was -9.2% (inactive); in assay [2], -129% (inactive); in assay [4], -0.584% (inactive); in assay [9], 4.52% (inactive). In assay [2], this compound yielded a nuclei count of 127%. In addition, the figures for the z-score in [3] (setting [10]), in assay [3] (setting [11]) and in assay [3] (setting [12]) were 0.848, -1.39 and 0.568, respectively. Further, the values for the fluorescence slope in [5] and in assay [7] were -0.418 (inactive) and 0.00417 (inactive), respectively. Moreover, the NADPH fluorescence slope in [6] was -5.8e-05 (inactive). In assay [8], the result was inactive.

As for `CSc1nc2[nH]c3c(c2c2nncn12)CC(C)(C)OC3`, in [1], the cell count is 554. The inhibition in [1] was -4.9% (inactive); in [2] it was -169% (inactive); in [4] it was 5.42% (inactive); in assay [9], -2.07% (inactive). The nuclei count in [2] turned out to be 129%. Moreover, the z-score is 0.946 in assay [3] (setting [10]), 0.54 in assay [3] (setting [11]) and -1.06 in assay [3] (setting [12]). Further, the values for the fluorescence slope in assay [5] and in [7] were -0.511 (inactive) and 0.00422 (inactive), respectively. Besides, the NADPH fluorescence slope in [6] is -8.3e-05 (inactive). Besides, in assay [8], the call was inactive.

For `Cc1ccc(N2C(=O)CC3(CC4C=CC3C4)C2=O)cc1` (centres undefined), in [1], the cell count is 637. The inhibition in assay [1] was 6.2% (inactive); in [2] it was -47.9% (inactive); in assay [4], -2.09% (inactive); in assay [9] it was -4.98% (inactive). Further, in [2], the nuclei count amounted to 115%. Also, the figures for the z-score in [3] (setting [10]), in [3] (setting [11]) and in assay [3] (setting [12]) were 1.62, -0.359 and -0.765, respectively. In addition, the fluorescence slope is -0.414 (inactive) in assay [5] and 0.00482 (inactive) in assay [7]. Also, in assay [6], the NADPH fluorescence slope is -3.6e-05 (inactive). For the same compound, the result in assay [8] was inactive.

With `COc1cc(=O)[nH]c(=O)n1CC(=O)c1ccccc1`, the cell count in assay [1] is 719. Further, the inhibition in [1] is -7.7% (inactive); in assay [2], -4.5% (inactive); in [4] it was -2.09% (inactive); in [9] it was -0.879% (inactive). This compound gave a nuclei count in assay [2] of 160%. Also, the z-score in [3] (setting [10]) was -0.792; in assay [3] (setting [11]), 1.02; in assay [3] (setting [12]), 1.07. In addition, the fluorescence slope in [5] is -0.452 (inactive); in assay [7] it was 0.00585 (inactive). Further, the NADPH fluorescence slope in assay [6] was -3.7e-05 (inactive). Besides, the compound was classed as inactive in [8].
